Screening data deposited in PubChem by Broad Institute.
The list is not random: actives were taken first. Their share in the collection is about 2.5%.
MLL AF4-AF9 inh: inhibitors of AF4 peptide binding to AF9, primary screen, biochemical, AlphaScreen, biotin-AF4 peptide, FLAG-AF9, single point | inhibition, % at 10 µM | Protein AF-9 (Homo sapiens), P42568 | 350,000 compounds, 0.47% hits;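 active = every replicate reaching a set inhibition limit, whatever the replicate mean, cut at about 25% in these data; inconclusive = mean inhibition reaches that limit but some replicates miss it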
Target sequence (P42568 whole entry, looked up): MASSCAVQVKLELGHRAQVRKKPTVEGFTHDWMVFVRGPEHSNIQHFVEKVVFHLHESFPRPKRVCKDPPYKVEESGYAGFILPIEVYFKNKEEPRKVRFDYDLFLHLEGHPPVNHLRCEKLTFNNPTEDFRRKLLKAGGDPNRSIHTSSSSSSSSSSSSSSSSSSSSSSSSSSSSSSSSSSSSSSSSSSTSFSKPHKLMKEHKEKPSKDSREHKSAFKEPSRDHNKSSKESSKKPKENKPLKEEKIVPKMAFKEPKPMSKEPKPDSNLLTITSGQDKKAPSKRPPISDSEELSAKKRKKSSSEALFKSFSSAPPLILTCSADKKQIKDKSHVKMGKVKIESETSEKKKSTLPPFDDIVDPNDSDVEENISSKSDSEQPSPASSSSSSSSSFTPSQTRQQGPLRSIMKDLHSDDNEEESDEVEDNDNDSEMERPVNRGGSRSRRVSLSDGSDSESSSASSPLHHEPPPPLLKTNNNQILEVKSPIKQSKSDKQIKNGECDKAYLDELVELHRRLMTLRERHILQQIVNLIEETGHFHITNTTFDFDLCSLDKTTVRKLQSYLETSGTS
EWS-Fli block: EWS/Fli-driven NR0B1 reporter inhibitors, primary screen, A673 cells, NR0B1 luciferase, luminescence, MLPCN library. viability-normalised. inhibition, % at 12.6 µM. 350,000 compounds, 0.67% hits;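 active = mean inhibition of at least 50% after viability correction, with every replicate also passing that limit; inconclusive = mean reaches 50% but only one of two replicates passes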;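 note: firefly luciferase signal divided by Alamar Blue viability fluorescence both relative to DMSO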
FN deposit inh: inhibitors of fibronectin matrix deposition, primary screen, AH1F cells, Alexa488-fibronectin fluorescence, plate reader | 350,000 compounds, 0.086% hits | inhibition, % at 12.6 µM | AH1F fibroblasts, overnight;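 active = mean inhibition across replicates of 30% or more, regardless of how many single replicates reach that level; inconclusive = mean under 30% yet at least half of replicates reach 30%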
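Assay system: AH1F fibroblast monolayer, labelled fibronectin deposition. Amount: 10000 cells per well. Also added: labelled fibronectin 24 nM. Compound: single-point pinned compound. Incubation: cell attachment 1 h, compound and FN exposure overnight. Detection: fluorescence after three HBSS washes, excitation 485 nm, emission 525 nm. Read-out: inhibition of fibronectin deposition signal.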
N-glyco inh: increase of ERlucT glycosylation luciferase signal, primary screen, N-linked glycosylation inhibitor project, D54 ERlucT cells, luminescence, set 2. D54 ERlucT glycosylation luciferase reporter, 24 h; percent of 100 nM tunicamycin response. reporter increase, % at 12.5 µM. 360,000 compounds, 0.23% hits. AID 588692, 2011;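 active = mean luciferase reporter signal, scaled so untreated is 0 and the glycosylation-blocking control 100, at or above a set limit in every replicate; inconclusive = mean reaches the limit but not every replicate does; inactive = mean below the limit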;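 note: luciferase carries N-glycosylation sites so blocking glycosylation raises the light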
Env fusion inh: inhibitors of HIV-1 Env-driven cell-cell fusion, primary screen, HeLa-JRFL effector, CEM21 target cells, luciferase. inhibition, % at 12.3 µM. 360,000 compounds, 1.1% hits;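 active = mean replicate inhibition score of at least 50 and every replicate individually at or above 50; inconclusive = only one of the two criteria met; inactive = mean below 50 and not all replicates reaching 50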
PAX8 inh HTS: inhibitors of PAX8-driven TPO luciferase reporter, primary screen, RMG-I cells, single concentration. SteadyGlo, 24 h. inhibition, % at 12.6 µM. 360,000 compounds, 1.2% hits;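 active = mean replicate inhibition at least 60% with every replicate also reaching 60%; inconclusive = only one of the two criteria is met; inactive = mean below 60% and not all replicates reaching 60%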;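 note: luciferase light reporting Pax8 driven TPO promoter activity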
Large screens that a line does not name were inactive; ! = not confirmed by another sample; [ ] = remark or other dose.

Cc1cnc(NC(=O)c2ccc3c(c2)OCCO3)s1	EWS-Fli block 77, PAX8 inh HTS 99
C[C@@H]1CN([C@H](C)CO)C(=O)c2cccc(NC(=O)c3ccc(-c4nccs4)cc3)c2O[C@H]1CN(C)Cc1ccc(C(=O)Nc2ccccc2N)cc1	EWS-Fli block inconclusive (no result: FN deposit inh, N-glyco inh, PAX8 inh HTS)
C[C@@H]1CN([C@@H](C)CO)C(=O)Cc2cc(NC(=O)Nc3ccc(F)cc3)ccc2O[C@H]1CN(C)Cc1ccc(C(F)(F)F)cc1	EWS-Fli block 54, Env fusion inh 69[16.7 µM] (no result: N-glyco inh, PAX8 inh HTS)
O=C(N/N=C/c1ccsc1)c1cc(-c2ccncc2)nc2ccccc12	none (no result: MLL AF4-AF9 inh, EWS-Fli block)
COc1ccc2c3c(n(C)c2c1)[C@@H](CO)NCC31CCN(Cc2cc(-c3ccccc3)on2)CC1	MLL AF4-AF9 inh 37 (no result: N-glyco inh, Env fusion inh)
CCNC(=O)[C@@H]1[C@@H](CO)[C@@H]2Cn3c(ccc(-c4ccccc4)c3=O)[C@H]1N2Cc1cccnc1	none (no result: FN deposit inh, N-glyco inh, Env fusion inh, PAX8 inh HTS)
CN(C)CC(=O)Nc1ccc2c(c1)[C@H]1C[C@H](CC(=O)NCCN3CCCCC3)O[C@@H](CO)[C@H]1O2	none (no result: FN deposit inh, N-glyco inh)
COc1ccc(NC(=O)N(C)C[C@H]2OCCCC[C@H](C)Oc3ccc(NC(=O)C4CCCCC4)cc3C(=O)N([C@@H](C)CO)C[C@H]2C)cc1	none (no result: FN deposit inh, N-glyco inh, PAX8 inh HTS)
Nc1nc(CN2CCN(Cc3ccccc3)CC2)nc(Nc2ccc3c(c2)OCCO3)n1	N-glyco inh 47.0 (no result: MLL AF4-AF9 inh, EWS-Fli block)
Cc1onc(-c2ccccc2)c1C(=O)N/N=C/c1ccc(Br)cc1	Env fusion inh 56 (no result: FN deposit inh)
CO[C@@H]1CN(C)C(=O)c2cc(NC(=O)c3cccc(F)c3)ccc2OC[C@@H](C)N(C(C)=O)C[C@@H]1C	none (no result: MLL AF4-AF9 inh, N-glyco inh, Env fusion inh, PAX8 inh HTS)
CO[C@H]1CN(C)C(=O)c2cc(NS(=O)(=O)c3ccccc3)ccc2OC[C@@H](C)N(Cc2ccccn2)C[C@H]1C	none (no result: N-glyco inh, PAX8 inh HTS)
COc1ccc(C2C3=C(CC(C)(C)CC3=O)Oc3ncn(Cc4ccccc4)c(=N)c32)cc1 (stereo not given)	Env fusion inh 61 (no result: MLL AF4-AF9 inh, EWS-Fli block, FN deposit inh, PAX8 inh HTS)
C[C@@H]1CN([C@H](C)CO)S(=O)(=O)c2ccc(C#Cc3ccc(F)cc3)cc2O[C@@H]1CN(C)C(=O)c1ccccn1	none (no result: N-glyco inh, PAX8 inh HTS)
O=C(Nc1ccc(Oc2ccccc2)cc1)c1csc([C@H]2C[C@H](O)[C@@H](CO)O2)n1	Env fusion inh 67.7
O=C(Cc1ccncc1)N1C[C@@H]2N[C@H](C1)C2c1ccc(/C=C/c2ccccc2)cc1 (stereo not given in full)	none (no result: MLL AF4-AF9 inh, N-glyco inh, Env fusion inh)
O=C(Nc1ccccc1O)c1csc2c1CCCC2	Env fusion inh inconclusive
CCn1c(Sc2ccc([N+](=O)[O-])cn2)nnc1-c1ccco1	PAX8 inh HTS 71.3
COCC(=O)Nc1ccc2c(c1)OC[C@H](C)N(C(=O)c1cccnc1)C[C@@H](C)[C@@H](OC)CN(C)C2=O	none (no result: N-glyco inh, Env fusion inh, PAX8 inh HTS)
CC(C)NC(=O)N(C)C[C@H]1Oc2ccc(NC(=O)Nc3ccc(C(F)(F)F)cc3)cc2CC(=O)N([C@@H](C)CO)C[C@H]1C	EWS-Fli block 63 (no result: N-glyco inh)
O=C(C[C@H]1CC[C@H](NC(=O)Cc2cccnc2)[C@@H](CO)O1)Nc1ccccc1	none (no result: FN deposit inh, N-glyco inh, Env fusion inh, PAX8 inh HTS)
COc1ccc(-c2nc3ccccc3[nH]2)cc1	none (no result: FN deposit inh, Env fusion inh, PAX8 inh HTS)
COc1cc(/C=C/C(=O)c2ccc(NS(=O)(=O)c3ccc(C)cc3)cc2)cc(OC)c1O	PAX8 inh HTS 81 (no result: MLL AF4-AF9 inh, EWS-Fli block)
O=C(CCCSc1nnc(SCCCC(=O)c2ccc(F)cc2)s1)c1ccc(F)cc1	Env fusion inh 60 (no result: MLL AF4-AF9 inh, EWS-Fli block, PAX8 inh HTS)
Cc1cnc(NC(=O)CN2CCN(c3ccccn3)CC2)s1	PAX8 inh HTS 68 (no result: MLL AF4-AF9 inh, EWS-Fli block)
C[C@H]1CN([C@@H](C)CO)C(=O)c2c(c3ccccc3n2C)-c2ccccc2CO[C@@H]1CN(C)S(=O)(=O)c1cccc(F)c1	PAX8 inh HTS 102 (no result: N-glyco inh)
CCc1ccc(N(C(=O)Cn2nnc(-c3ccccc3)n2)C(C(=O)NC2CCCCC2)c2ccccn2)cc1 (stereo not given)	Env fusion inh 80 (no result: MLL AF4-AF9 inh, EWS-Fli block)
C[C@H]1CN([C@@H](C)CO)C(=O)c2cccc(NC(=O)C3CC3)c2O[C@H]1CN(C)C(=O)NC1CCCCC1	none (no result: FN deposit inh, N-glyco inh)
Cc1ccc(/C=C/C(=O)c2ccccc2O)cc1	none
C=CCn1c(SCC(=O)NCCc2ccccc2)nc2c([nH]c3ccccc32)c1=O	Env fusion inh 57.5 (no result: N-glyco inh, PAX8 inh HTS)
CCOc1ccc(NC2c3ccccc3C(=O)N2Cc2ccco2)cc1 (stereo not given)	Env fusion inh 73.6
C[C@@H]1CN([C@H](C)CO)C(=O)Cc2cc(NC(=O)Cc3ccccc3)ccc2O[C@@H]1CN(C)Cc1ccc(-c2ccccc2)cc1	none (no result: FN deposit inh, N-glyco inh)
O=C(c1ccc2c3c(cccc13)CC2)C1CCCN(Cc2cccnc2)C1 (stereo not given)	none (no result: MLL AF4-AF9 inh)
C[C@@H]1CN([C@@H](C)CO)C(=O)Cc2cc(NS(=O)(=O)c3ccc(Cl)cc3)ccc2O[C@@H]1CN(C)Cc1ccc(Oc2ccccc2)cc1	none (no result: N-glyco inh)
CC1(Cc2ccc(OC(F)(F)F)cc2)C(=O)Nc2ccc(S(=O)(=O)NC3CCCCC3)cc21 (stereo not given)	PAX8 inh HTS 90
CC(C)CC#Cc1ccc([C@H]2[C@@H](CO)N3C(=O)CN(C(=O)NC4CCCC4)C[C@@H]23)cc1	none (no result: N-glyco inh, Env fusion inh, PAX8 inh HTS)
COc1ccc(NC(=O)C(=O)NCC2CCCN2S(=O)(=O)c2ccc(C)cc2)cc1 (stereo not given)	EWS-Fli block 56, PAX8 inh HTS 104 (no result: FN deposit inh)
C=CCn1c(SCC(=O)NCC2CCCO2)nc2c([nH]c3ccccc32)c1=O (stereo not given)	none (no result: PAX8 inh HTS)
O=C(C[C@@H]1CC[C@@H]2[C@H](COC[C@H](O)CN2S(=O)(=O)c2ccccc2Cl)O1)NCc1ccccc1Cl	none (no result: N-glyco inh, Env fusion inh)
CCN(C(=O)COC(=O)c1ccc2ccccc2n1)c1c(N)n(Cc2ccccc2)c(=O)[nH]c1=O	none (no result: FN deposit inh)
C[C@@H]1CN([C@H](C)CO)C(=O)c2cc(N(C)C)ccc2O[C@@H](C)CCCCO[C@H]1CN(C)C(=O)c1ccccc1	none (no result: FN deposit inh, N-glyco inh)
FC(F)(F)c1cnc(NNC(=S)Nc2ccc(Cl)cc2)c(Cl)c1	Env fusion inh 55, PAX8 inh HTS 76 (no result: MLL AF4-AF9 inh, EWS-Fli block)
C[C@H](CO)N1C[C@H](C)[C@H](CN(C)C(=O)Nc2ccc(F)cc2)Oc2ccc(NS(=O)(=O)c3ccccc3)cc2CC1=O	none (no result: N-glyco inh, Env fusion inh)
CCN1CCN(Cc2ccc(NC(=O)c3ccc(C)c(NC(=O)C(=O)c4c[nH]c5ccccc45)c3)cc2C(F)(F)F)CC1	EWS-Fli block 59!, PAX8 inh HTS 101
C[C@H]1CN([C@@H](C)CO)C(=O)c2c(c3ccccc3n2C)-c2ccccc2CO[C@H]1CN(C)C(=O)CCC(F)(F)F	Env fusion inh 63.5[16.7 µM] (no result: N-glyco inh)
